What was measured:
[1] = biological target: T1, Neuronal acetylcholine receptor; alpha3/beta4 (Rattus norvegicus, UniProt P04757+P12392); test: Displacement of [3H]epibatidine from rat alpha3beta4 nAChR expressed in […] cells after 3 hrs; assay type: cell-based
[2] = biological target: Neuronal acetylcholine receptor; alpha4/beta2 (Rattus norvegicus, UniProt P09483+P12390); test: Displacement of [3H]epibatidine from rat alpha4beta2 nAChR expressed in […] cells after 3 hrs; assay type: cell-based
[3] = biological target: T1, Neuronal acetylcholine receptor; alpha3/beta4; test: Partial agonist activity at rat alpha3beta4 nAChR expressed in […] cells assessed as increase of calcium influx by FLIPR assay; assay type: functional, cell-based
Summary of the method: (§1)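 For functional assays, KXα3β4R2 cells (DMEM, 10% FBS, geneticin, 37°C, 7.5% CO2) were seeded into collagen-coated 96-well plates at about 50,000 cells/well. They grew to a confluent monolayer in 24 to 30 h before testing.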

[4] = biological target: Neuronal acetylcholine receptor; alpha3/beta4 (Rattus norvegicus) (UniProt P04757+P12392); test: Partial agonist activity at rat alpha3beta4 nAChR expressed in […] cells assessed as increase of calcium influx by FLIPR assay relative to control; assay type: functional, cell-based; summary of the method: as §1
Rattus norvegicus [5] = species: Rattus norvegicus; test: Selectivity ratio of Ki for rat alpha3beta4 nAChR to Ki for rat alpha4beta2 nAChR
Summary of the method: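 KXα3β4R2 or KXα4β2R2 cells grown in DMEM with 10% FBS and 0.4 mg/mL geneticin at 37°C under 7.5% CO2. Cells were scraped, homogenised in Tris buffer and spun at 20,000 x g to give membranes. […] Ki was obtained from IC50 by Cheng-Prusoff.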

Rattus norvegicus [6] = species: Rattus norvegicus; test: Selectivity ratio of Ki for rat alpha3beta4 nAChR to Ki for alpha7 nAChR in rat brain membranes; assay type: cell membranes

Sequence of Neuronal acetylcholine receptor; alpha4/beta2 (P09483 whole entry): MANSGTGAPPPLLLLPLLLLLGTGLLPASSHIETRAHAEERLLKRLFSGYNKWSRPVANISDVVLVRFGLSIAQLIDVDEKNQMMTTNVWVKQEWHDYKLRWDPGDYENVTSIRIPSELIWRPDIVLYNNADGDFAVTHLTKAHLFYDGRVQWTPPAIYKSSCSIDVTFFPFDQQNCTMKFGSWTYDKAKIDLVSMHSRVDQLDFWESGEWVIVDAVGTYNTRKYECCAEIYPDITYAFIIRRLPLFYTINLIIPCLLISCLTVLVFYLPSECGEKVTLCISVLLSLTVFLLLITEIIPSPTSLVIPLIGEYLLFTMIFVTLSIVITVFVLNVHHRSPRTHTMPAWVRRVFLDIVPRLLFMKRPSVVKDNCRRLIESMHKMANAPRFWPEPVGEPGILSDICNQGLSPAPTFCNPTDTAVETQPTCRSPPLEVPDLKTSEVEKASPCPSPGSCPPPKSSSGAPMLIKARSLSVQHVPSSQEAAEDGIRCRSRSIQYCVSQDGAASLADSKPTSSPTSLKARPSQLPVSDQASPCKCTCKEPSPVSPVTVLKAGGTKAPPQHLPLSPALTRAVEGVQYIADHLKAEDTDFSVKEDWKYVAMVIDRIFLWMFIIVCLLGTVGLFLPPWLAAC
Sequence of Neuronal acetylcholine receptor; alpha4/beta2 (P12390 whole entry): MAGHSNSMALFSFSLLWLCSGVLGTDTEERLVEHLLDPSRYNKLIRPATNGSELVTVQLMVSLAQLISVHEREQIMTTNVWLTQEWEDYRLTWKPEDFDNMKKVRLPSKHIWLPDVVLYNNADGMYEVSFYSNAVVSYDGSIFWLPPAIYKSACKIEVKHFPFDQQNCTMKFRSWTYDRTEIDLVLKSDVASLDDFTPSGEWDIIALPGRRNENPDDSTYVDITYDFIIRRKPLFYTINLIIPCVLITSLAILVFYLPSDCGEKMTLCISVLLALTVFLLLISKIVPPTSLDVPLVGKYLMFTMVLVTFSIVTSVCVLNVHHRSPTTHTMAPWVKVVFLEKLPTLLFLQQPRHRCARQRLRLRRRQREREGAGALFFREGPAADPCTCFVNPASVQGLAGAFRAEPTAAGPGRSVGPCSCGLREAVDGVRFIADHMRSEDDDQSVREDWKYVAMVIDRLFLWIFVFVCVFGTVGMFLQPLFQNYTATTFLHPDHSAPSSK
T1 sequence (P04757 whole entry): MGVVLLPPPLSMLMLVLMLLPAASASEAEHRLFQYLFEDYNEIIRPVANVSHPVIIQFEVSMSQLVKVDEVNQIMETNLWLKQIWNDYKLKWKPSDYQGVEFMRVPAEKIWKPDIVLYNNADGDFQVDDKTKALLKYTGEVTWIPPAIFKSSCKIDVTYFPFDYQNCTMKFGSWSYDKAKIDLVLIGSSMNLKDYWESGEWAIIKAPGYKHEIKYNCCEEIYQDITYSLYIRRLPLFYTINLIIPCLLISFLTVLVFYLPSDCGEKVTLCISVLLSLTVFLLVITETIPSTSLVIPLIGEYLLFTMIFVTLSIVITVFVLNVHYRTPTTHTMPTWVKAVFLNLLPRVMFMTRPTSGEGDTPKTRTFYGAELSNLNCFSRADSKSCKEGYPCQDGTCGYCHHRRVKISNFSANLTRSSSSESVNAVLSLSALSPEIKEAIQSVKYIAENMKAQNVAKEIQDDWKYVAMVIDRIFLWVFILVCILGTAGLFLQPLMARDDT
T1 sequence (P12392 whole entry): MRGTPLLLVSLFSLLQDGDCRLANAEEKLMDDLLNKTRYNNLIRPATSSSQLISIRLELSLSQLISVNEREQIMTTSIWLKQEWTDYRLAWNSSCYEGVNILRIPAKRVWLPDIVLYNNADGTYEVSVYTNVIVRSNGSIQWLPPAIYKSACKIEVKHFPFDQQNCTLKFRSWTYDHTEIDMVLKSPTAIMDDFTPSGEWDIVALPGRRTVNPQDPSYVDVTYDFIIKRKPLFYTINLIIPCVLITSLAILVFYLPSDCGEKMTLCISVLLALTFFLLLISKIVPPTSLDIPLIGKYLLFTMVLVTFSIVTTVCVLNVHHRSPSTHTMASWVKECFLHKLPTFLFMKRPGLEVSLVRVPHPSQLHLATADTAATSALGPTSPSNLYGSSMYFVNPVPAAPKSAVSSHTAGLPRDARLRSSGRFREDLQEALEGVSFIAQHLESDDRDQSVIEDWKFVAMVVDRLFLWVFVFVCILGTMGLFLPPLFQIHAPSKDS

| SMILES | Ki [1] | Ki [2] | other results |
| --- | --- | --- | --- |
| O=C1Cc2ccccc2N1C1CC2CC(C1)N(Cc1ccccc1)C2 (stereo not given) | 1.84 µM | > 10 µM | – |
| O=C1Cc2ccccc2N1C1CC2CCCC(C1)N2 (stereo not given) | – | > 100 µM | – |
| CC(c1ccc(C2CCCCC2)cc1)N1CCC(N2C(=O)Cc3ccccc32)CC1 (stereo not given) | > 10 µM | > 10 µM | – |
| CC1CN(Cc2ccccc2)CCC1N1C(=O)Cc2ccccc21 (stereo not given) | > 10 µM | > 10 µM | – |
| CCC(C)(C)C1CCC(N2CCC(C3C(=O)Nc4ccccc43)CC2)CC1 (stereo not given) | > 10 µM | > 10 µM | – |
| CN1CC2CC1CC(N1C(=O)Cc3ccccc31)C2 (stereo not given) | > 10 µM | > 10 µM | – |
| CN1C2CCCC1CC(N1C(=O)Cc3ccccc31)C2 (stereo not given) | – | > 100 µM | – |
| CN1C2C=C(c3cccnc3)CC1CCC2 (stereo not given) | – | 0.0104 µM | EC50 [3]: 4.8 µM; Emax [4]: 44% |
| C1=C(c2cccnc2)CC2CCC1CN2Cc1ccccc1 (stereo not given) | – | – | Ratio Ki (Rattus norvegicus [5]): 100; Ratio Ki (Rattus norvegicus [6]): 200; EC50 [3]: 2 µM; Emax [4]: 72% |
| CN1C2CCC1CC(N1C(=O)Cc3ccccc31)C2 (stereo not given) | – | > 100 µM | – |

— ChEMBL document CHEMBL1275396 (J Med Chem, 2010)
